From ChEMBL document CHEMBL1629441, “Synthesis, in vitro and in vivo biological evaluation, and comprehensive understanding of structure-activity relationships of dipeptidyl boronic acid proteasome inhibitors constructed from β-amino acids” (J Med Chem, 2010)
pIC50: −log10 of the molar value.

Tests used:
Rattus norvegicus [1] = experiment: Toxicity in Sprague-Dawley rat assessed as incidence of mortality at 1 mg/kg, ig after 10 hrs; format: organism-based; design: dose 1 mg/kg, route intragastric; conditions: in vivo, po
In short: (§1)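 Male SD rats dosed once at 1.0 mg/kg, iv bolus or intragastric, during the PK study. Dosing solution 0.5 mg/mL in 1% ethanol, 1% Tween80, 98% buffered saline. Animals observed for death and toxic reactions over 10 h. n = 4 per PK group.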

[2] = Apparent volume of distribution in Sprague-Dawley rat at 1 mg/kg, iv; format: ADME, organism-based; design: dose 1 mg/kg, route intravenous; conditions: in vivo, read-out: Vz
In short: (§2)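 Male SD rats given single 1.0 mg/kg iv bolus of solution (0.5 mg/mL) in 1% ethanol, 1% Tween80, 98% buffered saline. Heparinized blood samples (n = 4) centrifuged 4000 rpm, 5 min, 4 °C; plasma concentrations used to derive PK parameters.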

SK-OV-3 = experiment: Cytotoxicity against human SKOV3 cells after 72 hrs by MTT assay; format: functional, cell-based; conditions: SK-OV-3, 72 h
In short: (§3)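 MTT growth assay: 3000 cells per well seeded, after 24 h exposed to 10 drug concentrations for 72 h, then MTT (5 mg/mL stock) 4 h at 37 °C. Formazan dissolved in DMSO, absorbance at 540 nm. Points in triplicate; IC50 is mean of at least three independent determinations. Cells grown at 37 °C, 5% CO2 with FBS.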

[3] = Systemic clearance in Sprague-Dawley rat at 1 mg/kg, iv; format: ADME, organism-based; design: dose 1 mg/kg, route intravenous; conditions: in vivo; in short: as §2
HepG2 = experiment: Cytotoxicity against human HepG2 cells after 72 hrs by MTT assay; format: functional, cell-based; conditions: HepG2, 72 h; in short: as §3
SW480 = experiment: Cytotoxicity against human SW480 cells after 72 hrs by MTT assay; format: functional, cell-based; conditions: SW480, 72 h; in short: as §3
PC-3 = experiment: Cytotoxicity against human PC3 cells after 72 hrs by MTT assay; format: functional, cell-based; conditions: PC-3, 72 h; in short: as §3
[4] = Inhibition of human 20S proteasome chymotrypsin-like activity by fluorimetric assay; conditions: read-out: IC50
In short: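 Human 20S proteasome preincubated with test compound, then Suc-Leu-Leu-Val-Tyr-AMC hydrolysis monitored 1 h at 37 °C by fluorescence (excitation 360 nm, 465 nm). Buffer pH 7.5: 20 mM Tris, 1 mM DTT, 10% glycerol, 0.02% (w/v) SDS; DMSO 3% (v/v) final. IC50 from five concentrations, each in duplicate; bortezomib standard.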

[5] = Mean residence time (0-t) in Sprague-Dawley rat at 1 mg/kg, iv; format: ADME, organism-based; design: dose 1 mg/kg, route intravenous; conditions: in vivo; in short: as §2
[6] = AUC (0-t) in Sprague-Dawley rat at 1 mg/kg, iv; format: ADME, organism-based; design: dose 1 mg/kg, route intravenous; conditions: plasma; in short: as §2
[7] = Cmax in Sprague-Dawley rat at 1 mg/kg, iv; format: ADME, organism-based; design: dose 1 mg/kg, route intravenous; conditions: in vivo; in short: as §2
BXPC-3 = experiment: Cytotoxicity against human BxPC3 cells after 72 hrs by MTT assay; format: functional, cell-based; conditions: BXPC-3, 72 h; in short: as §3
[8] = Cytotoxicity against human RPMI18226 cells after 72 hrs by MTT assay; format: functional, cell-based; conditions: RPMI18226, 72 h; in short: as §3
Rattus norvegicus [9] = experiment: Toxicity in Sprague-Dawley rat assessed as incidence of mortality at 1 mg/kg, iv after 10 hrs; format: organism-based; design: dose 1 mg/kg, route intravenous; conditions: in vivo; in short: as §1
[10] = Tmax in Sprague-Dawley rat at 1 mg/kg, iv; format: ADME, organism-based; design: dose 1 mg/kg, route intravenous; conditions: in vivo; in short: as §2
A549 = experiment: Cytotoxicity against human A549 cells after 72 hrs by MTT assay; format: functional, cell-based; conditions: A549, 72 h; in short: as §3
HL-60 = experiment: Cytotoxicity against human HL60 cells after 72 hrs by MTT assay; format: functional, cell-based; conditions: HL-60, 72 h; in short: as §3
[11] = Terminal half life in Sprague-Dawley rat at 1 mg/kg, iv; format: ADME, organism-based; design: dose 1 mg/kg, route intravenous; conditions: in vivo; in short: as §2

**Q.** For `CC(C)C[C@H](NC(=O)CC(NC(=O)c1ccc2ccccc2c1)c1cccc(F)c1)B(O)O` (stereo partly drawn), which Activity (Rattus norvegicus [1]) is on record?
**A.** The Activity was “Non-toxic”.

**Q.** And the Vd [2]?
**A.** The Vd was 3.9 L/kg.

**Q.** What about the pIC50 (SK-OV-3) of the same compound?
**A.** Its pIC50 is 5.06.

**Q.** And the clearance [3]?
**A.** The clearance was 9.6 mL/min/kg.

**Q.** What about the pIC50 (HepG2) of the same compound?
**A.** Its pIC50 is 5.16.

**Q.** What about the pIC50 (SW480) of the same compound?
**A.** Its pIC50 is 5.62.

**Q.** What about the pIC50 (PC-3) of the same compound?
**A.** Its pIC50 is 5.52.

**Q.** And the pIC50 [4]?
**A.** Its pIC50 is 8.52.

**Q.** What about the MRT last [5] of the same compound?
**A.** Its MRT last is 1.4 h.

**Q.** What about the AUC(0-t) [6] of the same compound?
**A.** The AUC(0-t) was 1710 ng·h/mL.

**Q.** What about the Cmax [7] of the same compound?
**A.** The Cmax was 5790 ng/mL.

**Q.** What about the pIC50 (BXPC-3) of the same compound?
**A.** The pIC50 was 5.45.

**Q.** And the pIC50 [8]?
**A.** Its pIC50 is 6.48.

**Q.** What about the Activity (Rattus norvegicus [9]) of the same compound?
**A.** The Activity was “Non-toxic”.

**Q.** And the Tmax [10]?
**A.** The Tmax was 1.8 min.

**Q.** What about the pIC50 (A549) of the same compound?
**A.** The pIC50 was 5.69.

**Q.** What about the pIC50 (HL-60) of the same compound?
**A.** Its pIC50 is 6.28.

**Q.** What about the half-life [11] of the same compound?
**A.** The half-life was 4.5 h.
